{
  "source": "paper PMC4687050",
  "about": "(Nature chemical biology, 2014)",
  "key": {"[1]": {"test_system": "ERK1/2", "assay": "Bio-layer interferometry binding kinetics", "set-up": "species or system human", "conditions": "BLI, 25 °C", "method_in_brief": "(§1)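 Kinetics by bio-layer interferometry at 25 °C in 20 mM HEPES pH 7.5, 150 mM NaCl, 0.5 mM TCEP. Biotinylated kinases were captured on streptavidin biosensors. Association and dissociation phases ran 600 s each over several compound concentrations. Controls were protein-coated sensors without compound and uncoated sensors with compound. Data were double-referenced and fitted for binding constants.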"}, "[2]": {"test_system": "MDA-MB-231 cells (pERK, pRSK1, pETS1)", "assay": "ERK signalling after inhibitor wash-out, Western blotting", "type": "cell-based, human", "conditions": "500 nM for 4 hours", "method_in_brief": "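MDA-MB-231 cells in DMEM/10% FBS with penicillin/streptomycin were treated with ERK inhibitor for 4 h, washed twice in PBS and released into fresh medium for 0.5, 1 and 2 h. Cells were trypsinised and lysed in SDS loading buffer with sonication. Equal protein was immunoblotted for pERK, pRSK and pETS1, with total ERK1/2, GAPDH or α-tubulin as loading controls. Band intensities were normalised to DMSO-treated cells.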"}, "[3]": {"test_system": "HEK293T cells", "assay": "Cell survival of BRCA2 siRNA knock-down cells", "type": "cell-based, human", "method_in_brief": "(§2)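 HEK293T cells were reverse-transfected with 40 nM siRNA per plate (Dharmafect 1), with GFP siRNA as control, then reseeded after overnight incubation. They were transfected again on day 3. For the RAD51 arm, knockdown was verified by Western blot at 12 h and day 6, with six-day compound exposure. Cells were grown in DMEM/10% FBS; viability was read by resazurin incubation for 2 h, fluorescence at 590 nm.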"}, "[4]": {"molecular_target": "JNK3 (Homo sapiens, UniProt P53779)", "sequence (P53779 whole entry)": "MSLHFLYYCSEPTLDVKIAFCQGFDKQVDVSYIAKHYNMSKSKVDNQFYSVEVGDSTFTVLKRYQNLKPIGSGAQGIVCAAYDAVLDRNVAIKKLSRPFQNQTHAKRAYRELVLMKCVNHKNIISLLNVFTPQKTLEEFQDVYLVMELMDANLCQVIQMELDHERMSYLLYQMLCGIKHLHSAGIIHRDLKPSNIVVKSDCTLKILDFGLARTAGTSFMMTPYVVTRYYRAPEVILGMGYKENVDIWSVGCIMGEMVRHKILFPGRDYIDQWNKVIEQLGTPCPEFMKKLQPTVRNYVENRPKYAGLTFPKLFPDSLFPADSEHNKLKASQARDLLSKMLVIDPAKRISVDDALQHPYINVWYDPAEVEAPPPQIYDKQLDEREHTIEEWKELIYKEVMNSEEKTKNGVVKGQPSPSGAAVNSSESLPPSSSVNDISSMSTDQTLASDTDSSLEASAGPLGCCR", "assay": "Enzymatic IC50 assay", "type": "biochemical"}, "[5]": {"molecular_target": "CSNK2A2 (Homo sapiens, UniProt P19784)", "sequence (P19784 whole entry)": "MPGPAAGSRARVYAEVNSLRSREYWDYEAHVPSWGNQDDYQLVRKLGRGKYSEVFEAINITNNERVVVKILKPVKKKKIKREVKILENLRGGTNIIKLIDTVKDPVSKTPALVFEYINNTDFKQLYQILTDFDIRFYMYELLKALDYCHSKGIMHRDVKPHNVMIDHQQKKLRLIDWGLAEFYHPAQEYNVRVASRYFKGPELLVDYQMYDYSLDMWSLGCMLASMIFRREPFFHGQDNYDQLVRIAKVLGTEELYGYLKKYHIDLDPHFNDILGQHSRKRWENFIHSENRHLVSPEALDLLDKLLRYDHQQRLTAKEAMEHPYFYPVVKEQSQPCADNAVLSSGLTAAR", "assay": "Enzymatic IC50 assay", "type": "biochemical"}, "[6]": {"molecular_target": "T1, ERK1 (Homo sapiens, UniProt P27361)", "T1 sequence (P27361 whole entry)": "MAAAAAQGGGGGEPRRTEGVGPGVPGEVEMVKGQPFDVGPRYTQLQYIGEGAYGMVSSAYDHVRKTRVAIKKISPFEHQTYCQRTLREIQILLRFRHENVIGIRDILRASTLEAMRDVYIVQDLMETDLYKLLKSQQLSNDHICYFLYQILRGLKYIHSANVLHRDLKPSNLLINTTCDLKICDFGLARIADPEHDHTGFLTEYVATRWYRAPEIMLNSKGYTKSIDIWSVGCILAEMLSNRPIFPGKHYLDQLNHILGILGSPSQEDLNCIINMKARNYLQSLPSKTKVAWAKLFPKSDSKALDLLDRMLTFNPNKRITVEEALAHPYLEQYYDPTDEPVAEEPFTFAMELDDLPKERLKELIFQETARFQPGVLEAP", "assay": "Isothermal titration calorimetry", "type": "binding", "conditions": "ITC"}, "[7]": {"molecular_target": "T1, ERK1", "assay": "Enzymatic IC50 assay", "type": "biochemical"}, "[8]": {"test_system": "V-C8 cells", "assay": "Cell viability of BRCA2-deficient versus BRCA2-complemented cells", "type": "cell-based, hamster", "conditions": "three-day exposure", "method_in_brief": "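They were exposed to test compound for three days over a concentration range, then incubated 2 h in resazurin-containing medium; fluorescence was read at 590 nm.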"}, "[9]": {"molecular_target": "ERK2 (Homo sapiens, UniProt P28482)", "sequence (P28482 whole entry)": "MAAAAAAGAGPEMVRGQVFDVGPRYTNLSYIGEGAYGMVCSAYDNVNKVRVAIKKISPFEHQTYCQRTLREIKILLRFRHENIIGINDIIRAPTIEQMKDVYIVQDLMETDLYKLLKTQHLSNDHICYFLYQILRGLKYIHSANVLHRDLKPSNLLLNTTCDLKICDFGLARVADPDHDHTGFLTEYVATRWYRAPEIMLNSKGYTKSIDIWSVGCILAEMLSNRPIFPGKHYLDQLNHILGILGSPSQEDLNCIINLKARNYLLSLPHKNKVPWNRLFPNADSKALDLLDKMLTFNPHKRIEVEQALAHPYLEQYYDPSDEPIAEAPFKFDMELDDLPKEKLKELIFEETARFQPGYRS", "assay": "Isothermal titration calorimetry", "type": "binding", "conditions": "ITC"}, "[10]": {"test_system": "ERK2 mutants", "assay": "Bio-layer interferometry binding kinetics on ERK2 mutants", "set-up": "species or system human"}, "[11]": {"molecular_target": "Cdc2-like kinase 2 (CLK2) (Homo sapiens, UniProt P49760)", "sequence (P49760 whole entry)": "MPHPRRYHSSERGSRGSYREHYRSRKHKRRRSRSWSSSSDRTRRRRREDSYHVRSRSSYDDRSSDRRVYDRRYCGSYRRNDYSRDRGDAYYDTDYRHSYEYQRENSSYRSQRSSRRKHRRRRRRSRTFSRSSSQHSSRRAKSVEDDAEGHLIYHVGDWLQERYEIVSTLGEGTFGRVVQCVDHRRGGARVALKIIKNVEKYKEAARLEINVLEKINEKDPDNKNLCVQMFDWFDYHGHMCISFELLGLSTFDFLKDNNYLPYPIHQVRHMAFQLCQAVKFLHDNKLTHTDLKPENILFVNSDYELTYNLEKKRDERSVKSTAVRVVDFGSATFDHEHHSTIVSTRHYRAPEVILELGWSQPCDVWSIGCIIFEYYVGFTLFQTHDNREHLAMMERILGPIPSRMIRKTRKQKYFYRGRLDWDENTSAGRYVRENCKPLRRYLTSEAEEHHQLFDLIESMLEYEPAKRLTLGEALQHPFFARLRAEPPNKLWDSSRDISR", "assay": "Enzymatic IC50 assay", "type": "biochemical"}, "[12]": {"test_system": "MDA-MB 231 cells", "assay": "Growth of cells with doxycycline-induced BRCA2 shRNA depletion", "type": "cell-based, human", "method_in_brief": "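MDA-MB-231 cells carrying a doxycycline-inducible BRCA2 shRNA were seeded at 2500 cells/well in DMEM/10% FBS with penicillin/streptomycin and treated with ERK inhibitors over a concentration range. Cell number was read after 2 h in resazurin-containing medium, by fluorescence at 590 nm.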"}, "[13]": {"test_system": "CLK1, CLK2, JNK2, CSNK2A1/A2, DRAK1 and TTK", "assay": "Bio-layer interferometry binding kinetics on off-targets", "set-up": "species or system human", "conditions": "BLI, 25 °C", "method_in_brief": "as §1"}, "[14]": {"test_system": "HEK293T cells lacking RAD51", "assay": "Cell viability of RAD51 siRNA-depleted cells", "type": "cell-based, human", "conditions": "six-day exposure", "method_in_brief": "as §2"}},
  "note": "“Also recorded” adds a separate entry of the source.",
  "data": [
    {"smiles": "Nc1ncnc2c1c(I)cn2[C@@H]1O[C@H](CO)[C@@H](O)[C@H]1O", "note": "[5-iTU, 5-iodotubercidin]", "values": [
      {"measurement": "binding kinetics (association and dissociation)", "setting": "[1]", "value": "fast kinetic behaviours"}
    ]},
    {"smiles": "Nc1[nH]nc2nnc(-c3c(-c4ccccc4)nn4ccccc34)cc12", "note": "[FR180204]", "values": [
      {"measurement": "binding kinetics (association and dissociation)", "setting": "[1]", "value": "fast kinetic behaviours"},
      {"measurement": "pRSK1 inhibition", "setting": "[2]", "value": "not see a strong effect"}
    ]},
    {"smiles": "O=C(Nc1ccc2[nH]nc(-c3ccncc3)c2c1)[C@@H]1CCN(CC(=O)N2CCN(c3ccc(-c4ncccn4)cc3)CC2)C1", "note": "[SCH772984]", "values": [
      {"measurement": "sensitization by BRCA2 knockdown", "setting": "[3]", "value": "sensitized"},
      {"measurement": "IC50", "setting": "[4]", "value": 632, "unit": "nM"},
      {"measurement": "IC50 in the enzymatic assay", "setting": "[5]", "value": "no activity"},
      {"measurement": "binding kinetics (association and dissociation)", "setting": "[1]", "value": "slow binding kinetics"},
      {"measurement": "binding enthalpy change", "setting": "[6]", "value": "about −20 kcal/mol"},
      {"measurement": "IC50", "setting": "[7]", "value": 8.3, "unit": "nM"},
      {"measurement": "cell survival of BRCA2-deficient compared with BRCA2-complemented cells", "setting": "[8]", "value": "significant reduction in cell survival"},
      {"measurement": "binding enthalpy change", "setting": "[9]", "value": "about −20 kcal/mol"},
      {"measurement": "binding kinetics", "setting": "[10]; listed as SCH771984", "value": "retained slow association and dissociation kinetics; also recorded: still showed slow binding kinetics"},
      {"measurement": "IC50", "setting": "[11]", "value": 104, "unit": "nM"},
      {"measurement": "sensitization by BRCA2 knockdown", "setting": "[12]", "value": "sensitized"},
      {"measurement": "binding kinetics (association and dissociation)", "setting": "[13]", "value": "fast association and dissociation rates"}
    ]},
    {"smiles": "Cc1cnc(Nc2ccc(F)cc2Cl)nc1-c1c[nH]c(C(=O)N[C@H](CO)c2cccc(Cl)c2)c1", "note": "[VTX-11e]", "values": [
      {"measurement": "sensitization by BRCA2 knockdown", "setting": "[3]", "value": "sensitized"},
      {"measurement": "binding kinetics (association and dissociation)", "setting": "[1]", "value": "slow association and dissociation patterns"},
      {"measurement": "dissociation half-life", "setting": "[1]; estimated", "value": "35 to 46", "unit": "min"},
      {"measurement": "cell killing of RAD51-depleted relative to control cells", "setting": "[14]", "value": "significant increase in cell killing"},
      {"measurement": "cell survival of BRCA2-deficient compared with BRCA2-complemented cells", "setting": "[8]", "value": "Significant differences in cell survival"},
      {"measurement": "binding kinetics", "setting": "[10]; BLI, double mutants Y36Q/Y64K and Y36Q/Y64D", "value": "increase inhibitor off-rates further"},
      {"measurement": "binding kinetics", "setting": "[10]; BLI, single mutants Y36Q and Y64K", "value": "significantly reduced inhibitor off-rates"}
    ]},
    {"smiles": "O=C(c1cc(Cc2n[nH]c(=O)c3ccccc23)ccc1F)N1CCN(C(=O)C2CC2)CC1", "note": "[olaparib]", "values": [
      {"measurement": "cell killing of RAD51-depleted relative to control cells", "setting": "[14]", "value": "specific elimination of RAD51-depleted cells"}
    ]}
  ]
}
